This is an account of results in ChEMBL document CHEMBL1136933 (J Med Chem, 2009).

Assay [1] concerns the target T1, Muscarinic acetylcholine receptor M3 (Homo sapiens, UniProt P20309). Nature of the assay: Activation of human muscarinic M3 receptor expressed in CHO cells coexpressing Gq protein assessed as potentiation of acetylcholine-induced intracellular Ca2+ mobilization at 30 uM relative to acetylcholine. The assay is classed as functional, cell-based. (In general: Calcium flux is commonly read through the fluorescence of an indicator in the cells.)
Target sequence in this assay (P20309 whole entry, looked up): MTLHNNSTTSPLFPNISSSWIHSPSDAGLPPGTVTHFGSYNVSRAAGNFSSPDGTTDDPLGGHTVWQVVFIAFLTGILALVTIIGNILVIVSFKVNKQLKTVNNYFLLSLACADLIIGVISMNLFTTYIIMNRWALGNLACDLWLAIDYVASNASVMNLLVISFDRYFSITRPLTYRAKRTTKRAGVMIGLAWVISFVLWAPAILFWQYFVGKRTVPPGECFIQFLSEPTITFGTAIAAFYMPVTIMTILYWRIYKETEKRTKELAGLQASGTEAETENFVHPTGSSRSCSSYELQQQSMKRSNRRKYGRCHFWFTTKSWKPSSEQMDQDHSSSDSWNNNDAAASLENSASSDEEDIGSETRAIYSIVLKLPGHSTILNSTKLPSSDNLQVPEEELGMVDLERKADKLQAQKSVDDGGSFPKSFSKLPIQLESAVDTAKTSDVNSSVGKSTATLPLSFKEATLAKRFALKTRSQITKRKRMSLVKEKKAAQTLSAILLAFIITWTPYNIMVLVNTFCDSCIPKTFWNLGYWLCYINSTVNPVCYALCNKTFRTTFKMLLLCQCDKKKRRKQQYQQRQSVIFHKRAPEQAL

The target of assay [2] is T2, Muscarinic acetylcholine receptor M4 (Rattus norvegicus, UniProt P08485).
T2 sequence (P08485 whole entry): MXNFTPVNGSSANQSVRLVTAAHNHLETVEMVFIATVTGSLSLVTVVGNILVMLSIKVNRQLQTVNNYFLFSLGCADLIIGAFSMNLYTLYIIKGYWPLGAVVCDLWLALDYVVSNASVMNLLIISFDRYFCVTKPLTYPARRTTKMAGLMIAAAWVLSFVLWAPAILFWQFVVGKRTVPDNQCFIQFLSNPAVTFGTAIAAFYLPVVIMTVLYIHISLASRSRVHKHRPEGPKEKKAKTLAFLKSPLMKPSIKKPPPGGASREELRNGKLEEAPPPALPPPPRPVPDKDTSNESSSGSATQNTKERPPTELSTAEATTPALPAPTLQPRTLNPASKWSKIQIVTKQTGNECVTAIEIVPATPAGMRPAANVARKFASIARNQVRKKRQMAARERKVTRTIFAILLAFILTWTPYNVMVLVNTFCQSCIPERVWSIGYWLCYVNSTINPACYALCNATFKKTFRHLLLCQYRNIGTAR
The assay is described as follows: Activation of rat muscarinic M4 receptor expressed in CHO cells coexpressing chimeric Gqi5 protein assessed as potentiation of acetylcholine-induced intracellular Ca2+ mobilization. The assay is classed as functional, cell-based. The procedure, abridged: (§1)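 Calcium flux assay. Stable CHO lines were seeded at 5 × 10^4 cells/well (M1, M3, M5) or 6 × 10^4 cells/well (Gqi5 M2, M4) and grown overnight at 37 °C, 5% CO2. Cells were loaded 1 h at 37 °C with 2 µM Fluo-4 AM. […] At least three independent determinations, each in duplicate or more.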

The target of assay [3] is T3, Muscarinic acetylcholine receptor M1 (Rattus norvegicus) (UniProt P08482).
T3 sequence (whole entry): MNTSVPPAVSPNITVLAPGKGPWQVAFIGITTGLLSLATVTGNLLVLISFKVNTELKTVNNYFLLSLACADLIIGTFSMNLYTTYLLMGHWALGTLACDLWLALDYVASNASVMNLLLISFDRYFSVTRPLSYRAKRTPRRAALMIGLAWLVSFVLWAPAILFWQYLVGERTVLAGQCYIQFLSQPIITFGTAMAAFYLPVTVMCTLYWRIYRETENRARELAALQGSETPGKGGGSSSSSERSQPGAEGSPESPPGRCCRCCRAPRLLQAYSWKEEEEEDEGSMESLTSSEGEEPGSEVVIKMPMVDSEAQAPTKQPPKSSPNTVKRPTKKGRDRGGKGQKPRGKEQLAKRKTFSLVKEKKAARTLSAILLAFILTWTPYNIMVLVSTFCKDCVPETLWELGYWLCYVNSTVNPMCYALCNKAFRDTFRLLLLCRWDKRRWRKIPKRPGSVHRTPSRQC
The assay is described as follows: Activation of rat muscarinic M1 receptor expressed in CHO cells co-expressing Gq protein assessed as potentiation of acetylcholine-induced intracellular Ca2+ mobilization at 30 uM relative to acetylcholine. The assay is classed as functional, cell-based.

Assay [4] deals with T4, Muscarinic acetylcholine receptor M1 (Rattus norvegicus, UniProt P08482).
T4 sequence (P08482 whole entry): T3 sequence (whole entry)
Nature of the assay: Activation of rat muscarinic M1 receptor expressed in CHO cells co-expressing Gq protein assessed as potentiation of acetylcholine-induced intracellular Ca2+ mobilization. The assay is classed as functional, cell-based.

Assay [5] concerns the target T1, Muscarinic acetylcholine receptor M3. The assay is described as follows: Activation of human muscarinic M3 receptor expressed in CHO cells coexpressing Gq protein assessed as potentiation of acetylcholine-induced intracellular Ca2+ mobilization. The assay is classed as functional, cell-based. In outline:
as §1
Target sequence in this assay (P20309 whole entry): as the sequence (P20309 whole entry, looked up) above

Assay [6] has as its target T5, Muscarinic acetylcholine receptor M2 (Rattus norvegicus, UniProt P10980).
T5 sequence (P10980 whole entry): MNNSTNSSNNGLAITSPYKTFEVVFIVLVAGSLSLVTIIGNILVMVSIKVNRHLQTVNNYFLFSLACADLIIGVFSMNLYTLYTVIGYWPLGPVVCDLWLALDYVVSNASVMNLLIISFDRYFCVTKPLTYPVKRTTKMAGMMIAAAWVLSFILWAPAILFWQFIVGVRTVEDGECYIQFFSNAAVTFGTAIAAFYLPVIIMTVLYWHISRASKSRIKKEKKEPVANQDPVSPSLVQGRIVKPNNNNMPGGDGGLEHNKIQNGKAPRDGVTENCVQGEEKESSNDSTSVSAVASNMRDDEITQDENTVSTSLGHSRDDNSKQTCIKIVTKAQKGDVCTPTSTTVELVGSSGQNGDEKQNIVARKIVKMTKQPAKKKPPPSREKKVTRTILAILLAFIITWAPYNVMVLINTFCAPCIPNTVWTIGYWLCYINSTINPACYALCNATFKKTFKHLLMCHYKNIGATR
Nature of the assay: Activation of rat muscarinic M2 receptor expressed in CHO cells co-expressing chimeric Gqi5 protein assessed as potentiation of acetylcholine-induced intracellular Ca2+ mobilization. The assay is classed as functional, cell-based. The procedure, abridged:
as §1

In assay [7] the target is T6, Muscarinic acetylcholine receptor M5 (Homo sapiens) (UniProt P08912).
T6 sequence (whole entry): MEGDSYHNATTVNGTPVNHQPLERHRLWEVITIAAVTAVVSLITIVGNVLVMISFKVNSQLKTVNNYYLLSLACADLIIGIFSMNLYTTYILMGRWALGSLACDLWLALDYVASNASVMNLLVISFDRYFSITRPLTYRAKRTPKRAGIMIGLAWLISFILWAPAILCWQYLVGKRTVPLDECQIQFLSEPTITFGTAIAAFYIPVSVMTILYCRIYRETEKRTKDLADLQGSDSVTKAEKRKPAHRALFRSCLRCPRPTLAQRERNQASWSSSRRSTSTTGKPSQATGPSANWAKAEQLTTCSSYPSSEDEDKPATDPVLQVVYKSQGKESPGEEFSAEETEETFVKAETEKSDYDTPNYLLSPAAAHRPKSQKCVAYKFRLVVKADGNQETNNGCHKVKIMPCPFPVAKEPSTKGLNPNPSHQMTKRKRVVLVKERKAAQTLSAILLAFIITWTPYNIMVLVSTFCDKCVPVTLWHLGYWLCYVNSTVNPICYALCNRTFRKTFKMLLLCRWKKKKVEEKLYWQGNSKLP
The assay is described as follows: Activation of human muscarinic M5 receptor expressed in CHO cells coexpressing Gq protein assessed as potentiation of acetylcholine-induced intracellular Ca2+ mobilization at 30 uM relative to acetylcholine. The assay is classed as functional, cell-based.

The target of assay [8] is T7, Muscarinic acetylcholine receptor M2 (Rattus norvegicus) (UniProt P10980).
T7 sequence (whole entry): T5 sequence (P10980 whole entry)
Nature of the assay: Activation of rat muscarinic M2 receptor expressed in CHO cells coexpressing chimeric Gqi5 protein assessed as potentiation of acetylcholine-induced intracellular Ca2+ mobilization at 30 uM relative to acetylcholine. The assay is classed as functional, cell-based.

The target in assay [9] is T8, Muscarinic acetylcholine receptor M5 (Homo sapiens, UniProt P08912).
T8 sequence (P08912 whole entry): T6 sequence (whole entry)
The assay is described as follows: Activation of human muscarinic M5 receptor expressed in CHO cells coexpressing Gq protein assessed as potentiation of acetylcholine-induced intracellular Ca2+ mobilization. The assay is classed as functional, cell-based.

In assay [10] the target is T6, Muscarinic acetylcholine receptor M5 (Homo sapiens). The assay is described as follows: Inhibition of [3H]NMS binding to human muscarinic M5 receptor expressed in CHO cells coexpressing Gq protein at 30 uM by scintillation counting. The assay is classed as cell-based.

As for `O=C1C(=O)N(Cc2ccc(C(F)(F)F)cc2)c2c(Cl)cccc21`, the %max in assay [1] turned out to be 78%; in assay [3], 67%; in assay [7], 70.8%; in [8] it was 55%. In addition, the EC50 in assay [2] (read-out: EC50) was more than 10 µM; in assay [4] it was 3.2 µM; in [5], 2.22 µM; in [6] (read-out: EC50) it was 2.84 µM; in assay [9], 2.11 µM.

As for `O=C1C(=O)N(Cc2ccccc2Cl)c2ccc(OC(F)(F)F)cc21`, the %max is 12.3% in [3] and 51.9% in assay [7]. Also, the EC50 in assay [4] was more than 30 µM; in [9], 4.07 µM.

For the molecule `O=C1C(=O)N(Cc2ccc(Br)cc2)c2ccccc21`, the values for the %max in assay [1], in [3] and in assay [7] were 65.5%, 82.4% and 74.4%, respectively. Also, the EC50 result in [2] (cho) is “Not Active”; in assay [4], 6.04 µM; in assay [5], 6.38 µM; in assay [6] (cho), “Not Active”; in assay [9], 4.08 µM. The inhibition in assay [10] was 50%.

Consider `O=C1C(=O)N(Cc2ccc(Br)cc2)c2c(F)cccc21`, for which the %max in assay [3] worked out at 62.7%; in [7], 51.7%. Further, the EC50 came to 3.99 µM in assay [4] and 1.93 µM in assay [9].

As to `COc1cccc(CN2C(=O)C(=O)c3c(Cl)ccc(Cl)c32)c1`, the results for the %max in [3] and in [7] were 13.3% and 35.1%, respectively. In addition, the EC50 was more than 30 µM in assay [4] and 7.15 µM in assay [9].

On to `Cc1ccccc1CN1C(=O)C(=O)c2cc(OC(F)(F)F)ccc21`, for which the %max was determined as 26.2% in assay [3] and 60% in assay [7]. Besides, the EC50 in assay [4] is more than 30 µM; in assay [9] it was 3.28 µM.

With `O=C1C(=O)N(Cc2ccc(OC(F)(F)F)cc2)c2ccc(OC(F)(F)F)cc21`, the results for the %max in assay [3] and in assay [7] were 13.8% and 58.9%, respectively. In addition, the EC50 in [4] was more than 30 µM; in assay [9] it was 1.86 µM.

For `O=C1C(=O)N(Cc2ccc(Br)cc2F)c2ccc(OC(F)(F)F)cc21`, the %max in [3] turned out to be 11.6%; in [7] it was 36.4%. Besides, the EC50 in assay [4] was more than 30 µM; in [9], more than 10 µM.

For `O=C1C(=O)N(Cc2ccc(C(F)(F)F)cc2)c2c(F)cccc21`, the %max in [3] is 60.9%; in assay [7] it was 71.1%. In addition, the EC50 came out at 5.18 µM in [4] and 3.26 µM in [9].

Usually EC50 stands for the concentration giving half of the maximal effect. In general, inhibition refers to the change of the read-out against control, counted positive when it falls. A higher inhibition goes with strong suppression.
